Data: ChEMBL document CHEMBL1126973, “Synthesis and tubulin binding of novel C-10 analogues of colchicine” (J Med Chem, 1993)

Key:
Assay type in all cases: functional
Mus musculus [1] = species on record: Mus musculus; test: Percent inhibition of [3H]colchicine binding to tubulin with molar ratio of 1:10 (inhibitor: [3H]colchicine)
Mus musculus [2] = species on record: Mus musculus; test: Percent inhibition of [3H]-colchicine binding to tubulin with molar ratio of 1:1 (inhibitor: [3H]-colchicine)
Method in brief: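 5 µM ligand, 5 µM tubulin and 5 µM [3H]colchicine in PMEG buffer (PME plus 0.1 mM GTP) were incubated 1.5 h at 37 °C, then quenched on ice. Bound label was separated by centrifuged G-50 gel filtration and counted by scintillation. Percent inhibition is relative to a no-ligand control, run in quadruplicate and averaged.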

Mus musculus [3] = species on record: Mus musculus; test: Concentration required to effect a 50% reduction in microtubule polymerization; settings: read-out: I50
Method in brief: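 GTP was added to 1 mM final and the sample warmed to 37 °C. Turbidity was followed at 400 nm, and percent inhibition was taken from plateau absorbance versus a no-ligand control. I50 was interpolated from the inhibition–concentration plot.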

IC50 (Mus musculus [3]) [µM]	SMILES	Inhibition (Mus musculus [1]) [%]	Inhibition (Mus musculus [2]) [%]
23	COc1cc2c(c(OC)c1OC)-c1ccc(OC(C)C)c(=O)cc1[C@@H](NC(C)=O)CC2	50.5	10.1
8.5	COc1cc2c(c(OC)c1OC)-c1ccc(CC(C)C)c(=O)cc1[C@@H](NC(C)=O)CC2	36.7	13.4
3.3	COc1cc2c(c(OC)c1OC)-c1ccc(Br)c(=O)cc1[C@@H](NC(C)=O)CC2	97.4	59.4
4.2	CCc1ccc2c(cc1=O)[C@@H](NC(C)=O)CCc1cc(OC)c(OC)c(OC)c1-2	96.5	54.9
3.8	COc1cc2c(c(OC)c1OC)-c1ccc(I)c(=O)cc1[C@@H](NC(C)=O)CC2	98.3	74
6.1	CCOc1ccc2c(cc1=O)[C@@H](NC(C)=O)CCc1cc(OC)c(OC)c(OC)c1-2	75	24.6
4.1	COc1cc2c(c(OC)c1OC)-c1ccc(C)c(=O)cc1[C@@H](NC(C)=O)CC2	96.7	56.6
3.5	CCCc1ccc2c(cc1=O)[C@@H](NC(C)=O)CCc1cc(OC)c(OC)c(OC)c1-2	89.2	41.7
10	CCC(C)c1ccc2c(cc1=O)[C@@H](NC(C)=O)CCc1cc(OC)c(OC)c(OC)c1-2 (some centres not stated)	57.1	19.6
11	CCCOc1ccc2c(cc1=O)[C@@H](NC(C)=O)CCc1cc(OC)c(OC)c(OC)c1-2	54.8	16.6
57	COc1cc2c(c(OC)c1OC)-c1ccc(-c3ccccc3)c(=O)cc1[C@@H](NC(C)=O)CC2	25.6	10.6
8.2	COc1cc2c(c(OC)c1OC)-c1ccc(F)c(=O)cc1[C@@H](NC(C)=O)CC2	50.2	11
4.2	COc1cc2c(c(OC)c1OC)-c1ccc(N=[N+]=[N-])c(=O)cc1[C@@H](NC(C)=O)CC2	95.8	51.1
7.9	COc1cc2c(c(OC)c1OC)-c1cccc(=O)cc1[C@@H](NC(C)=O)CC2 [CHOLCHICIDE]	53.7	13.2
26	CCCCc1ccc2c(cc1=O)[C@@H](NC(C)=O)CCc1cc(OC)c(OC)c(OC)c1-2	24.7	13.9
3.7	COc1cc2c(c(OC)c1OC)-c1ccc(Cl)c(=O)cc1[C@@H](NC(C)=O)CC2	96.2	57.2
4.2	COc1cc2c(c(OC)c1OC)-c1ccc(C(C)(C)C)c(=O)cc1[C@@H](NC(C)=O)CC2	69.4	21.9
4.2	COc1cc2c(c(OC)c1OC)-c1ccc(C(C)C)c(=O)cc1[C@@H](NC(C)=O)CC2	90	44.9

SMILES	IC50 (Mus musculus [3]) [µM]	Inhibition (Mus musculus [1]) [%]	Inhibition (Mus musculus [2]) [%]
COc1cc2c(c(OC)c1OC)-c1ccc(OC)c(=O)cc1[C@@H](NC(C)=O)CC2 [COLCHICINE]	5.1	89.7	37.2
